Screen size: about 5,600 compounds; about 1,200 (21%) were called active. About 3% were inconclusive and are not listed.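 The calls were made as follows: active = mean inhibition above about 95%, with at least 55% of replicates also reaching it (limit read from the data); inconclusive = meets just one of the two conditions; inactive = meets neither condition.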 Not all results are given here.
Test: Trypanosoma cruzi growth blockers in host fibroblasts – NIH3T3 host cells, beta-gal parasites, cherry-pick, set 2, confirmation (AID 651740);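 also: plate controls were neutral control median for no effect and positive control median for full effect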
Conditions: T. cruzi beta-gal in NIH3T3, GalScreen luminescence, 90 h; at 2.09 µM; stronger effect = higher value
Procedure, shortened: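 Material: beta-gal T. cruzi in mouse NIH/3T3 fibroblasts / Medium: DMEM, 2% FBS, 1% PSG / Also added: T. cruzi trypomastigotes, 5000 per well / Compound: single dose, 100 nL pinned DMSO compound / Timing: ≥90 h co-culture with compound, 60 min detection reagent / Technique: GalScreen lysis and luminescent beta-gal signal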

Structure (SMILES) | inhibition
CC(C)NC(=O)N1[C@H](C#N)[C@H](c2ccc(C#CC3CCCCC3)cc2)[C@H]1CO | 117% (active)
C[C@H](CO)N1C[C@H](C)[C@H](CN(C)Cc2ccc(C(F)(F)F)cc2)OCCCC[C@H](C)Oc2ccc(NS(=O)(=O)c3ccc(Cl)cc3)cc2C1=O | 104% (active)
C[C@@H]1CN([C@@H](C)CO)C(=O)c2cc(NC(=O)Nc3ccc4c(c3)OCO4)ccc2O[C@@H]1CN(C)Cc1ccc(Oc2ccccc2)cc1 | -1.56% (inactive)
CC(C)CC#Cc1ccc2c(c1)O[C@H](CN(C)Cc1ccncc1)[C@H](C)CN([C@H](C)CO)S2(=O)=O | 89.4% (inactive)
C[C@H](CO)N1C[C@H](C)[C@@H](CN(C)Cc2ccncc2)Oc2cc(Br)ccc2S1(=O)=O | 92.7% (inactive)
Cc1ccc(S(=O)(=O)N(C)C[C@@H]2OCCCC[C@@H](C)Oc3ccc(NS(=O)(=O)c4ccc(F)cc4)cc3C(=O)N([C@H](C)CO)C[C@H]2C)cc1 | 76.8% (inactive)
C[C@H](CO)N1C[C@H](C)[C@@H](CN(C)C(=O)Nc2cc(F)ccc2F)Oc2cc(C#CC3CC3)ccc2S1(=O)=O | 51.9% (inactive)
O=S(=O)(c1ccccc1)N1CC[C@@H]2[C@@H](CO)Nc3ccc(C#Cc4cccc(F)c4)cc3[C@@H]21 | 101% (active)
C[C@@H]1CCCCO[C@H](CN(C)C(=O)NC2CCCCC2)[C@H](C)CN([C@H](C)CO)C(=O)c2cc(NC(=O)Nc3ccc(F)cc3)ccc2O1 | 105% (active)
N#C[C@@H]1[C@@H](c2ccc(/C=C/c3ccccc3)cc2)[C@@H](CO)N1C(=O)C1CC1 | 68.6% (inactive)
C[C@H](CO)N1C[C@H](C)[C@@H](CN(C)S(=O)(=O)c2ccc(F)cc2)Oc2cc(C3=CCCC3)ccc2S1(=O)=O | 78.5% (inactive)
COc1ccc(CN(C)C[C@H]2OCCCC[C@H](C)Oc3ccc(NC(=O)Nc4ccc5c(c4)OCO5)cc3C(=O)N([C@H](C)CO)C[C@@H]2C)cc1 | 83% (inactive)
C[C@@H]1CN([C@H](C)CO)C(=O)c2cccc(NC(=O)c3cnccn3)c2O[C@@H]1CN(C)Cc1ccc(C(=O)Nc2ccccc2N)cc1 | 82.4% (inactive)
C[C@@H]1CN([C@@H](C)CO)C(=O)c2cc(NC(=O)Nc3ccc(C(F)(F)F)cc3)ccc2O[C@@H](C)CCCCO[C@H]1CN(C)C(=O)c1ccccc1 | 69.7% (inactive)
CCCC#Cc1ccc([C@H]2[C@H](CO)N3CCCCN(C(=O)c4ccc5c(c4)OCO5)C[C@@H]23)cc1 | 42.1% (inactive)
C[C@@H]1CN([C@H](C)CO)S(=O)(=O)c2ccc(-c3cccc(F)c3)cc2O[C@H]1CN(C)S(=O)(=O)c1ccc(F)cc1 | 74.9% (inactive)
C[C@H](CO)N1C[C@H](C)[C@H](CN(C)S(=O)(=O)c2ccccc2)Oc2ncc(-c3cccc(C(F)(F)F)c3)cc2C1=O | 47.5% (inactive)
O=C(Cc1ccccc1)N1CC[C@H]2[C@H](CO)Nc3ccc(-c4ccccc4F)cc3[C@H]21 | 64.2% (inactive)
C[C@H]1CN([C@@H](C)CO)C(=O)Cc2cc(NC(=O)Cc3cn(C)c4ccccc34)ccc2O[C@@H]1CN(C)Cc1ccc(C(F)(F)F)cc1 | 43.7% (inactive)
C[C@@H]1CN([C@@H](C)CO)C(=O)c2cc(NC(=O)Nc3cccc4ccccc34)ccc2O[C@H]1CN(C)Cc1ccc(Cl)c(Cl)c1 | 102% (active)
C[C@@H]1CN([C@@H](C)CO)C(=O)c2cc(C#Cc3ccccc3)cnc2O[C@H]1CN(C)C(=O)c1ccccn1 | 62.8% (inactive)

Structure (SMILES) | inhibition
C[C@H]1CN([C@@H](C)CO)C(=O)c2cc(NC(=O)Nc3ccc4c(c3)OCO4)ccc2O[C@@H]1CN(C)Cc1ccc(Oc2ccccc2)cc1 | 66.6% (inactive)
CCC(=O)N1CCCCN2[C@H](C1)[C@@H](c1ccc(/C=C/c3ccccc3)cc1)[C@@H]2CO | 62.7% (inactive)
C[C@H](CO)N1C[C@H](C)[C@@H](CN(C)S(=O)(=O)c2cccc(F)c2)OCc2ccccc2-c2c(n(C)c3ccccc23)C1=O | 91.4% (inactive)
COc1ccc(C#Cc2cnc3c(c2)C(=O)N([C@@H](C)CO)C[C@H](C)[C@@H](CN(C)C(C)=O)O3)cc1 | -5.22% (inactive)
C[C@@H]1CCCCO[C@@H](CN(C)CC2CC2)[C@H](C)CN([C@H](C)CO)C(=O)c2cc(NC(=O)C3CCCCC3)ccc2O1 | 89.3% (inactive)
C[C@@H]1CN([C@@H](C)CO)C(=O)c2cc(NC(=O)Cc3ccccc3)ccc2O[C@@H]1CN(C)Cc1ccc(Oc2ccccc2)cc1 | 94.9% (inactive)
OC[C@@H]1[C@H](c2ccc(C#CC3(O)CCCC3)cc2)[C@H]2CN(Cc3cncnc3)CCCCN12 | 79.8% (inactive)
CNC[C@@H]1Oc2cc(C#CCC3CCCC3)ccc2S(=O)(=O)N([C@H](C)CO)C[C@H]1C | 31.6% (inactive)
C[C@@H]1CN([C@H](C)CO)C(=O)c2cc(NC(=O)Nc3ccc(F)cc3)ccc2O[C@@H](C)CCCCO[C@H]1CN(C)Cc1ccc(Cl)c(Cl)c1 | 114% (active)
C[C@H](CO)N1C[C@H](C)[C@@H](CN(C)S(=O)(=O)c2ccccc2F)Oc2ncc(C#Cc3ccccc3F)cc2C1=O | 93.7% (inactive)
CN1c2ccc(-c3ccccc3)cc2[C@H]2[C@H](CCN2C(=O)Cc2ccccn2)[C@H]1CO | 72.9% (inactive)
C[C@H]1CCCCO[C@@H](CN(C)S(=O)(=O)c2cccs2)[C@@H](C)CN([C@@H](C)CO)C(=O)c2cc(NS(=O)(=O)c3ccc(Cl)cc3)ccc2O1 | 71% (inactive)
C/C=C/c1ccc([C@H]2[C@H]3CN(S(=O)(=O)c4ccccc4)CCCCN3[C@H]2CO)cc1 | 40.8% (inactive)
C[C@@H]1CN([C@H](C)CO)C(=O)CCCn2nncc2CO[C@@H]1CN(C)Cc1ccc(C(=O)Nc2ccccc2N)cc1 | 59.4% (inactive)
CC(=O)N1CC[C@@H]2[C@H](CO)Nc3ccc(C#Cc4ccccc4F)cc3[C@@H]21 | 14.9% (inactive)
O=C(C1CCC1)N1CCCCN2[C@H](CO)[C@H](c3ccc(-c4cccc(F)c4)cc3)[C@@H]2C1 | 62% (inactive)
C[C@@H]1CCCCO[C@@H](CN(C)Cc2ccc(Cl)c(Cl)c2)[C@H](C)CN([C@H](C)CO)C(=O)c2cc(NC(=O)Nc3ccc(F)cc3)ccc2O1 | 112% (active)
COCC#Cc1ccc([C@@H]2[C@H](CO)N3CCCCN(C(=O)CN(C)C)C[C@@H]23)cc1 | 29.5% (inactive)
C[C@H]1CCCCO[C@H](CN(C)Cc2ccccc2)[C@@H](C)CN([C@@H](C)CO)C(=O)c2cc(NC(=O)NC3CCCCC3)ccc2O1 | 43.1% (inactive)
O=C(Nc1ccc(Cl)cc1)N[C@@H]1CC[C@@H](CCNC(=O)c2ccccc2F)O[C@H]1CO | 36.4% (inactive)
C[C@H]1CN([C@@H](C)CO)S(=O)(=O)c2ccc(C#Cc3cccc(F)c3)cc2O[C@@H]1CN(C)S(=O)(=O)c1cn(C)cn1 | 24.7% (inactive)

Structure (SMILES) | inhibition
O=C(C[C@H]1CC[C@@H]2[C@H](COC[C@H](O)CN2Cc2ccc(Oc3ccccc3)cc2)O1)N1CCN(c2ccccc2)CC1 | 21.7% (inactive)
C[C@H](CO)N1C[C@H](C)[C@H](CN(C)C(=O)Nc2ccc3c(c2)OCO3)Oc2ncc(C#Cc3cccc(F)c3)cc2C1=O | 36.1% (inactive)
Cc1ccc(-c2ccc3c(c2)O[C@H](CN(C)C)[C@@H](C)CN([C@H](C)CO)S3(=O)=O)cc1 | 41.9% (inactive)
Cc1ccccc1-c1ccc([C@H]2[C@H]3CN(S(=O)(=O)c4ccc(F)cc4)CCCCN3[C@H]2CO)cc1 | 93.8% (inactive)
CNC[C@H]1OCCCC[C@H](C)Oc2ccc(NC(=O)Nc3c(C)noc3C)cc2C(=O)N([C@H](C)CO)C[C@H]1C | 2.68% (inactive)
O=C(Nc1cc(F)ccc1F)N1CCCCN2[C@H](CO)[C@@H](c3ccc(-c4cncnc4)cc3)[C@H]2C1 | 13.7% (inactive)
C[C@H](O)C#Cc1ccc([C@H]2[C@H]3CN(S(=O)(=O)Cc4ccccc4)CCCCN3[C@H]2CO)cc1 | 11.7% (inactive)
O=S(=O)(Cc1ccccc1)N1CCCCN2[C@@H](CO)[C@H](c3ccc(-c4ccccc4)cc3)[C@@H]2C1 | 78.8% (inactive)
COCC(=O)N1[C@H](CO)[C@@H](c2ccc(C#Cc3ccccc3F)cc2)[C@@H]1C#N | 72.9% (inactive)
O=C(c1cccc(F)c1)N1CCCCN2[C@H](CO)[C@H](c3ccc(-c4ccncc4)cc3)[C@H]2C1 | 82% (inactive)
C[C@@H]1CN([C@H](C)CO)S(=O)(=O)c2ccc(-c3cccc(C#N)c3)cc2O[C@@H]1CN(C)C(=O)Nc1ccccc1F | 85.2% (inactive)
C[C@H]1CN([C@@H](C)CO)C(=O)CCCn2cc(nn2)CO[C@H]1CN(C)C(=O)c1ccccc1 | -12.4% (inactive)
COCC(=O)N(C)C[C@@H]1Oc2ncc(C#Cc3ccccc3OC)cc2C(=O)N([C@@H](C)CO)C[C@H]1C | 99.4% (active)
COc1cccc(S(=O)(=O)N2C[C@@H](O)COC[C@@H]3O[C@H](CC(=O)Nc4ccccc4)CC[C@H]32)c1 | 1.83% (inactive)
COc1ccc(S(=O)(=O)Nc2ccc3c(c2)C(=O)N([C@@H](C)CO)C[C@H](C)[C@@H](CN(C)Cc2ccc(C(F)(F)F)cc2)O3)cc1 | 58.4% (inactive)
COc1ccc(-c2ccc3c(c2)[C@@H]2[C@@H](CCN2C(=O)Cc2ccccn2)[C@H](CO)N3C)cc1 | 84.9% (inactive)
C[C@@H]1CCCCO[C@H](CN(C)C(=O)Nc2ccc(C(F)(F)F)cc2)[C@H](C)CN([C@H](C)CO)C(=O)c2cc(NC(=O)Nc3ccc(C(F)(F)F)cc3)ccc2O1 | 115% (active)
C[C@@H]1CCCCO[C@H](CN(C)C(=O)NC2CCCCC2)[C@H](C)CN([C@H](C)CO)C(=O)c2cc(NS(=O)(=O)c3ccc(Cl)cc3)ccc2O1 | 50.5% (inactive)
Cc1ccc(-c2cnc3c(c2)C(=O)N([C@@H](C)CO)C[C@@H](C)[C@H](CN(C)Cc2ccccc2F)O3)cc1 | 72.1% (inactive)

Reference: PubChem BioAssay AID651740 (Broad Institute, 2012)
